Legend:
CARM1 [1] = target: T1, CARM1 (Homo sapiens, UniProt Q86X55); assay: In vitro methylation assay, CARM1 with PABP1 as substrate; type: biochemical; conditions: for effect against PABP1 methylation by CARM1 (fluorograph): compound at 20 μM
T1 sequence (Q86X55 1-608): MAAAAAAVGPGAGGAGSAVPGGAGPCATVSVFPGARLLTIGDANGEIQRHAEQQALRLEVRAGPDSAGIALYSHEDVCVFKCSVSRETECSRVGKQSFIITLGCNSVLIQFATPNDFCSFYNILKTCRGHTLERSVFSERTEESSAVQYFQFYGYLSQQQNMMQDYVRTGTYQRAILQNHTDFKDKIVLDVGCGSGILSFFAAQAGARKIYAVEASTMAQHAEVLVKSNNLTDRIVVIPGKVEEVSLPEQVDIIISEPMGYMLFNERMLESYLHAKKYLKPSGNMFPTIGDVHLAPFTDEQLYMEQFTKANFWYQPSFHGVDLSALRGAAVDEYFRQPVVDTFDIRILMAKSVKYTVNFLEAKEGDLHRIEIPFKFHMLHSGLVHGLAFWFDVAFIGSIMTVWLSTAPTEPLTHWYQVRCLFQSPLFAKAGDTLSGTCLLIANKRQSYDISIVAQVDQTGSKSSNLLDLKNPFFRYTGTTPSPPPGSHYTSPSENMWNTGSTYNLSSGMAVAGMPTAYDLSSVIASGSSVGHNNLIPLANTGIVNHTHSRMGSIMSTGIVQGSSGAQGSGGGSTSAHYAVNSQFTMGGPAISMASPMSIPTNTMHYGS

[2] = test system: Flag-PABP1 methylation in HEK293 cells; assay: Tetracycline-inducible Flag-PABP1 methylation reporter system in HEK293 cells; type: cell-based, human; conditions: tetracycline-induced Flag-PABP1, methyl-specific PABP1 antibody
Method in brief: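 HEK293 cells engineered with a tetracycline-controlled TetR repressor carry tetO-regulated Flag-PABP1. Tetracycline is added with test compound to induce Flag-PABP1. Lysates are resolved by SDS-PAGE, where Flag-PABP1 migrates slower than endogenous PABP1. Its methylation is detected by immunoblot with an in-house methyl-specific PABP1 antibody.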

G9a = target: T2, G9a (Homo sapiens, UniProt Q96KQ7); assay: In vitro methylation fluorograph, G9a with H3 as substrate; type: biochemical; conditions: compound at 100 μM
T2 sequence (Q96KQ7 1-1210): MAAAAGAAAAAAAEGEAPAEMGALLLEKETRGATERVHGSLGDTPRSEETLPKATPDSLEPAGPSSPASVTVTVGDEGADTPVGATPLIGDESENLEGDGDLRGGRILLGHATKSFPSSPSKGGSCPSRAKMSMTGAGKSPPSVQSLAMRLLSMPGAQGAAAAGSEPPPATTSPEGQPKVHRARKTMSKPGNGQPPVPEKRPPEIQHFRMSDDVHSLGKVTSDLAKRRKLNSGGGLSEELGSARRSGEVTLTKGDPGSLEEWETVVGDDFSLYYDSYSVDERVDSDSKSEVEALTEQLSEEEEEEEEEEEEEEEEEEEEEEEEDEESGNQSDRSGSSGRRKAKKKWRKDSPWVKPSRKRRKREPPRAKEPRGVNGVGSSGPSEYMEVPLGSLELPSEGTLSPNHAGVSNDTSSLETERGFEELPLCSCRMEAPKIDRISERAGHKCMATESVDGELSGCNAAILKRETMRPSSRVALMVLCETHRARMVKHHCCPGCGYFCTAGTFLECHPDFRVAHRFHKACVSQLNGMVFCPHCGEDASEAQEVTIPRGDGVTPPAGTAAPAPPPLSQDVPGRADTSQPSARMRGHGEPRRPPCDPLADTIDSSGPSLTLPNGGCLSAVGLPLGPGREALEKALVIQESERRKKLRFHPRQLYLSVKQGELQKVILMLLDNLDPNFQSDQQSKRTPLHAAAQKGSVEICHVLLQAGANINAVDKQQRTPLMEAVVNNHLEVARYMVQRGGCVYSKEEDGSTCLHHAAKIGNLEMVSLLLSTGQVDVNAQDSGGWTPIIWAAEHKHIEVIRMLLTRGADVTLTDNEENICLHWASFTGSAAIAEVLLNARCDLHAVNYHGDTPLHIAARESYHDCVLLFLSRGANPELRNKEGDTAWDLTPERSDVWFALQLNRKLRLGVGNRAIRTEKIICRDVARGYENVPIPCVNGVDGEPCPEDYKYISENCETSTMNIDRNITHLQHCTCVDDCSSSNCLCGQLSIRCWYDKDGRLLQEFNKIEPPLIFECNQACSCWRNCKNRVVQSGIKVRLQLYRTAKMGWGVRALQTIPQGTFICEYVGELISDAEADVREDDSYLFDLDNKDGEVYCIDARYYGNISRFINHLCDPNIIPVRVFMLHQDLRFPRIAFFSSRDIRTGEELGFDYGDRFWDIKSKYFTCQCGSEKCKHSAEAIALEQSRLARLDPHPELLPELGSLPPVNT
Method in brief: (§1)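 Recombinant enzyme (0.1–0.2 μM) and substrate (0.5–1.5 μM) are incubated with [methyl-³H]AdoMet (85 Ci/mmol) in PBS pH 7.4. Test compound is present at 100 μM. Reactions run 90 min at 30 °C, are resolved by SDS/PAGE and transferred to PVDF. The membrane is sprayed with Enhance and exposed to film overnight. Substrate bands are located by Ponceau S, excised and counted (dpm) for graphic depiction.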

Suv39H1 = target: T3, Suv39H1 (Homo sapiens, UniProt O43463); assay: In vitro methylation fluorograph, Suv39H1 with H3 as substrate; type: biochemical; conditions: compound at 100 μM
T3 sequence (O43463 1-412): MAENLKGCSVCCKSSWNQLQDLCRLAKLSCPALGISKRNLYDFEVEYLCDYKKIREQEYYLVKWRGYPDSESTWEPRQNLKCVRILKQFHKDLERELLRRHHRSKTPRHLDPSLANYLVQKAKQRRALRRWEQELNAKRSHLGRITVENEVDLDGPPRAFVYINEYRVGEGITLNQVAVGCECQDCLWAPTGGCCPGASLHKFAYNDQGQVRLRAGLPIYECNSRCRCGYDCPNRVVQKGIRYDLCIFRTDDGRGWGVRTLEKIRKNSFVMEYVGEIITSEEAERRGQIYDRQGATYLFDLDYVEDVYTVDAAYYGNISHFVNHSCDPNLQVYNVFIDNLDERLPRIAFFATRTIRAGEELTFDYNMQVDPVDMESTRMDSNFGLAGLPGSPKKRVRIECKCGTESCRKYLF
Method in brief: as §1

DOTL1 = DOTL1 (Homo sapiens, UniProt Q8TEK3); assay: In vitro methylation fluorograph, DOTL1 with nucleosome as substrate; type: biochemical; conditions: compound at 100 μM
DOTL1, sequence (Q8TEK3 whole entry): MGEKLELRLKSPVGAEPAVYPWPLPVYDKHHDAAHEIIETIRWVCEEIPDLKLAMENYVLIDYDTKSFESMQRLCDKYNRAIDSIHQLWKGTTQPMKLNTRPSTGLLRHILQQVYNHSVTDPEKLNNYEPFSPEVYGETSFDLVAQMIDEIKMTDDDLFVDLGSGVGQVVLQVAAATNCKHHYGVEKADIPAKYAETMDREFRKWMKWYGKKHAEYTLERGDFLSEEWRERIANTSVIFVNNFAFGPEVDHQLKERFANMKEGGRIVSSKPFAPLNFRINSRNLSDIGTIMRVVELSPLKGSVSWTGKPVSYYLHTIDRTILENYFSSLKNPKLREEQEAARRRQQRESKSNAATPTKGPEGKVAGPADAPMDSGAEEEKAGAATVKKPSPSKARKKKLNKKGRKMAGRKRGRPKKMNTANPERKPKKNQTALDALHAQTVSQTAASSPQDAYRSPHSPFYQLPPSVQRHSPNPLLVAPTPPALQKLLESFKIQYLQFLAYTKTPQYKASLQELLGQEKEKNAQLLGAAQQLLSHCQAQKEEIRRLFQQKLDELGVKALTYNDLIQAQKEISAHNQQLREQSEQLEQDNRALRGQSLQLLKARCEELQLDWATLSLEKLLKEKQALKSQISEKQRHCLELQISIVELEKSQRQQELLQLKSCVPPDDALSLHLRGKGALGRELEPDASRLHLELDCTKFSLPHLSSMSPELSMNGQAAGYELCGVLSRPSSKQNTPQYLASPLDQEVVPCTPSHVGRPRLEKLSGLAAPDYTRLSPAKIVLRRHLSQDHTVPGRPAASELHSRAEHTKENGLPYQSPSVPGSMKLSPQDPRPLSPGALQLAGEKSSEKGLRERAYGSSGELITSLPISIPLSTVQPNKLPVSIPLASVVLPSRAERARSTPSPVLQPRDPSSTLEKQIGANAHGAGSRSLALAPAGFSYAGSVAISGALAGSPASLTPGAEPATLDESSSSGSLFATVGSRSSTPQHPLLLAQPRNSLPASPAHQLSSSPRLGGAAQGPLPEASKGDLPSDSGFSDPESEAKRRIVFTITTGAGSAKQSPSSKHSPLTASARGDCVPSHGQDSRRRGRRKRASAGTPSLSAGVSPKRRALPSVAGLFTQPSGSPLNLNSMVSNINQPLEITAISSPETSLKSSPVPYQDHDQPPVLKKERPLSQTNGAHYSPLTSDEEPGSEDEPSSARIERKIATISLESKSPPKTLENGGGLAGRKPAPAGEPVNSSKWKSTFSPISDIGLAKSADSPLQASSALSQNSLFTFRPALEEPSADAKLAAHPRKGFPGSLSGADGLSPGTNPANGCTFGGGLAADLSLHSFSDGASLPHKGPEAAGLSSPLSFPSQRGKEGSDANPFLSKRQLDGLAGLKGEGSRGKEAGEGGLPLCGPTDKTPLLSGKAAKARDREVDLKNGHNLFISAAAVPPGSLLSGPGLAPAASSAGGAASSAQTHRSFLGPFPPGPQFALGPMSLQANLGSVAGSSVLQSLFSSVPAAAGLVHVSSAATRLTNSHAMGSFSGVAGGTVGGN
Method in brief: as §1

SET7 = target: T4, SET7 (Homo sapiens, UniProt Q8WTS6); assay: In vitro methylation assay, SET7 with histone H3 as substrate; type: biochemical; conditions: compound at 100 μM
T4 sequence (Q8WTS6 1-366): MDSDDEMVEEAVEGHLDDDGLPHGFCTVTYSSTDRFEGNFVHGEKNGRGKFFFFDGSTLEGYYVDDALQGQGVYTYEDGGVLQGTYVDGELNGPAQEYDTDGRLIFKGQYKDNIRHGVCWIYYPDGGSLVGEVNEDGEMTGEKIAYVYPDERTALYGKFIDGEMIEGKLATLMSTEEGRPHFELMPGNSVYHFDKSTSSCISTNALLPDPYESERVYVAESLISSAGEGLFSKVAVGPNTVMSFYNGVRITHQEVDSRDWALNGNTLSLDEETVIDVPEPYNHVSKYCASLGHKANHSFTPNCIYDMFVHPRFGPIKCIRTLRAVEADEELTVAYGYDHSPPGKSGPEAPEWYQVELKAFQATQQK

PRMT5 = PRMT5 (Homo sapiens, UniProt O14744); assay: In vitro methylation fluorograph, PRMT5 with histone H4 as substrate; type: biochemical; conditions: compound at 100 μM
PRMT5, sequence (O14744 whole entry, species assumed): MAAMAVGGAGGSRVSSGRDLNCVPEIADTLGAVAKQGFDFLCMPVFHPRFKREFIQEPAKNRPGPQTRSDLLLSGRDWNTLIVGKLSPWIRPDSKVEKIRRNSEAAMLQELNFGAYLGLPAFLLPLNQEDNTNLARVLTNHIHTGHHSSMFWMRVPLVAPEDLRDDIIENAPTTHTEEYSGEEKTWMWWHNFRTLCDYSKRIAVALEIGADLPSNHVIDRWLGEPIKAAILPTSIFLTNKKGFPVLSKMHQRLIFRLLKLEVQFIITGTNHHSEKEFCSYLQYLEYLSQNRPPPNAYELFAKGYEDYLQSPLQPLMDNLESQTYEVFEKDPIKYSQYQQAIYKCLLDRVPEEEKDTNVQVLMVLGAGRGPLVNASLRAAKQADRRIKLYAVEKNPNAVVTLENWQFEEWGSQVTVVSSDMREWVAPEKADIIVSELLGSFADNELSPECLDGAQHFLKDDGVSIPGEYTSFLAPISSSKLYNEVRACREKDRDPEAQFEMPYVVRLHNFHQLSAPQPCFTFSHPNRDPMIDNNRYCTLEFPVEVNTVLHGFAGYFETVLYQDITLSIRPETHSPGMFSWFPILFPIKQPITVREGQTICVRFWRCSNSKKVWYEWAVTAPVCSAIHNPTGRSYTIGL
Method in brief: as §1

CARM1 [3] = target: T1, CARM1; type: biochemical; conditions: compound at 100 μM; substrates PABP1, CA150, SmB, histone H3
Method in brief: as §1

PRMT3 = PRMT3 (Homo sapiens, UniProt O60678); assay: In vitro methylation fluorograph, PRMT3 with NPL3 and rpS2 as substrates; type: biochemical; conditions: compound at 100 μM
PRMT3, sequence (O60678 whole entry, species assumed): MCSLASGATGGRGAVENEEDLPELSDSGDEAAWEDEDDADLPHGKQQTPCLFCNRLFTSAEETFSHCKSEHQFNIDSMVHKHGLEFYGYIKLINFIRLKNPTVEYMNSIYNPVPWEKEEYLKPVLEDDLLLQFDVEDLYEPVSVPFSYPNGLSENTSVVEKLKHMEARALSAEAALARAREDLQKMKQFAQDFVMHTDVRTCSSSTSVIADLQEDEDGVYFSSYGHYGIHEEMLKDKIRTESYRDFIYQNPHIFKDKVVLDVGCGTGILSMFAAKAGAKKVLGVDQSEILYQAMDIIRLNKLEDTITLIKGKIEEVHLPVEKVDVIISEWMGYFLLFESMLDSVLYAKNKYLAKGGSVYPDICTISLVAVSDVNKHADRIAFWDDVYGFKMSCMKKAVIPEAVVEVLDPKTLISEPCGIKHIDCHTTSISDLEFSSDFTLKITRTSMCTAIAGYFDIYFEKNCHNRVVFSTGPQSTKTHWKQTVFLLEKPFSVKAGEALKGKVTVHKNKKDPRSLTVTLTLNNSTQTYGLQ
Method in brief: as §1

LNCaP cells = assay: Cell viability by Cell Titer-Glo; type: cell-based; conditions: at concentrations that impacted the luciferase assay
Method in brief: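 LNCaP cells are grown in phenol-red-free RPMI1640 with 10% charcoal-stripped FCS and transfected with PSA(ARE)-LUC and CMV-Renilla. After 12 h they are treated with 20 nM DHT plus increasing concentrations of test compound. After 42–44 h, cells are washed twice with PBS and harvested, and 1/6 of them is assayed with CellTiter-Glo luminescent reagent for ATP-based viability.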

[4] = test system: PSA promoter in LNCaP cells; assay: PSA luciferase assay in LNCaP cells; type: cell-based, human; conditions: two days, relative to CMV-Renilla control
Method in brief: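 LNCaP cells are grown in phenol-red-free RPMI1640 with 10% charcoal-stripped FCS and seeded ~20 h before Lipofectamine transfection with 300 ng PSA(ARE)-LUC and 2 ng humanized CMV-Renilla. After 12 h, cells receive 20 nM DHT plus test compound at increasing concentrations. After 42–44 h, 5/6 of the washed, harvested cells go to a dual luciferase assay, normalised to Renilla. Values are mean ± SD of triplicates.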

SMILES	effect against PABP1 methylation by CARM1 (fluorograph) (CARM1 [1])	inhibition of Flag-PABP1 methylation [2]	activity against G9a (fluorograph) (G9a)	activity against Suv39H1 (fluorograph) (Suv39H1)	activity against DOTL1 (fluorograph) (DOTL1)	activity against SET7 (fluorograph) (SET7)	inhibition of PRMT5 (fluorograph) (PRMT5)	inhibition of CARM1 activity on various substrates (fluorograph) (CARM1 [3])	inhibition of PRMT3 (fluorograph) (PRMT3)	enzyme preference of inhibition (in words) (CARM1 [1]; series 7a-m, IC50 determination vs PRMT1, CARM1, SET7 (Table S1))	effects on cell viability (LNCaP cells)	concentration effective on PSA reporter activity [4] [µM]
O=C1/C(=C/c2ccc(O)c(Br)c2)CN(CCCc2ccccc2)C/C1=C\c1ccc(O)c(Br)c1 [8k]	no effect											
Cc1ccc(CN2C/C(=C\c3ccc(O)c(Br)c3)C(=O)/C(=C/c3ccc(O)c(Br)c3)C2)cc1 [8c]	no effect											
O=C1/C(=C/c2ccc(O)c(Br)c2)CN(Cc2cccc(Cl)c2)C/C1=C\c1ccc(O)c(Br)c1 [8e]		only 7g was able to inhibit	No significant activity	No significant activity	No significant activity	No significant activity	high inhibition	strongly inhibited	able to inhibit to some extent			
O=C1/C(=C/c2ccc(O)c(Br)c2)CN(Cc2ccccc2)C/C1=C\c1ccc(O)c(Br)c1 [7g, 1-benzyl-3,5-bis(3-bromo-4-hydroxybenzylidene) piperidin-4-one]		able to inhibit	No significant activity	No significant activity	No significant activity	No significant activity		strongly inhibited	able to inhibit to some extent	preferably inhibited CARM1	no or little effects	
O=C1/C(=C/c2ccc(O)c(Br)c2)CN(CC(=O)c2ccccc2)C/C1=C\c1ccc(O)c(Br)c1 [8l]		only 7g was able to inhibit	No significant activity	No significant activity	No significant activity	No significant activity	high inhibition	strongly inhibited			no or little effects	30

— publication PMC3487391 (Journal of medicinal chemistry, 2011)
